FXIIa inh: human FXIIa protease inhibitors, primary screen, biochemical, 1536-well. Coagulation factor XII (Homo sapiens), P00748. purified FXIIa, Boc-QGR-AMC fluorogenic substrate, 2 h. hit rate 0.3% among 220,000. AID 800, 2007. inhibition, % at 5 µM; in the data active = inhibition above about 40%;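 also: 0% = enzyme with no compound and 100% = blank without enzyme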
thrombin 1536: human alpha-thrombin inhibitors, primary screen, counter-screen for coagulation protease inhibitor project, biochemical, 1536-well, fluorogenic AMC substrate; Prothrombin (Homo sapiens), P00734; inhibition, % at 5 µM; hit rate 0.26% among 220,000; Boc-VPR-AMC fluorogenic substrate cleavage;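 active = inhibition at or above 40%; inactive = inhibition below 40%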;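 also: 0% = enzyme with no compound and 100% = wells without enzyme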
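Material: Human alpha-thrombin protein | Buffer or medium: pH 7.5 Tris-saline with Tween 20 | Reagent: Boc-VPR-AMC substrate, 15 µM final | Schedule: Reaction at ambient temperature | Detection: AMC fluorescence at 355 nm excitation and 460 nm emission | Evaluation: Percent inhibition scaled between no-compound controls and no-enzyme blanks | Controls: no-compound enzyme wells and no-enzyme blanks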
Furin inh: human furin inhibitors, primary screen, biochemical, fluorescence intensity; P09958; purified furin, fluorogenic substrate cleavage; inhibition, % at 20 µM or 30 µM; hit rate 0.061% among 220,000; AID 463115, 2010; in the data active = inhibition above about 25%
Target sequence (P09958 108-714 limits assumed): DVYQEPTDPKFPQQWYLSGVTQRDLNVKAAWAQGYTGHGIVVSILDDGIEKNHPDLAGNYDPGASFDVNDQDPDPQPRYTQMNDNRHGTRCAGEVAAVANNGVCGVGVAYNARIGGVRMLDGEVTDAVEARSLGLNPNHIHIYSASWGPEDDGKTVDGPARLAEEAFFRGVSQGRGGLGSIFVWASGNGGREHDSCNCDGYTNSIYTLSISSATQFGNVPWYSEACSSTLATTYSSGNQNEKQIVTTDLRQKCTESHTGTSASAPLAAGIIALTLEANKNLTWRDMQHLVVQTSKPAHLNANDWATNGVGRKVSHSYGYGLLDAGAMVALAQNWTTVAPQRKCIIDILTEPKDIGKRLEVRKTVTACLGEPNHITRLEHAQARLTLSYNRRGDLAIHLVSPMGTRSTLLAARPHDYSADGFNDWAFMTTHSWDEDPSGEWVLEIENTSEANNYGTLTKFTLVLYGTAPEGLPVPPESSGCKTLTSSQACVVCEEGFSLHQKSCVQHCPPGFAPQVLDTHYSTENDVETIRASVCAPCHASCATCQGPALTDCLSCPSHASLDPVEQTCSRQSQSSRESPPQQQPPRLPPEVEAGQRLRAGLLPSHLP
FXIa inh: human FXIa protease inhibitors, primary screen, biochemical, 1536-well; purified FXIa, Boc-Glu-Ala-Arg-AMC fluorogenic substrate; inhibition, % at 5 µM; hit rate 0.14% among 220,000; AID 798, 2007;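 active = inhibition of at least 40%; inactive = inhibition below 40%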;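 also: fluorescence of freed AMC excited at 355 nm; 0% = enzyme without compound and 100% = no enzyme blank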
hK5 inh: human KLK5 protease inhibitors, primary screen, biochemical, 1536-well; inhibition, % at 5 µM; Kallikrein-5 (Homo sapiens), Q9Y337; recombinant hK5, fluorogenic AMC substrate cleavage; hit rate 0.59% among 210,000;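 active = inhibition of 40% or more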;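 also: 0% = enzyme controls without compound and 100% = no-enzyme blanks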
* marks the source's active call; other numbers are inactive results. Compounds with a hit are over-represented: about 1.1% of the library has one in this group of screens.

SMILES	FXIIa inh	thrombin 1536	Furin inh	FXIa inh	hK5 inh
CCCCN1C(=O)NC(=O)C2(Cc3c(nc4ccccn4c3=O)N3CCc4ccccc4C32)C1=O (centres undefined)	10	45*	-19	5	-1
C=CCn1c(O)c(C(C)=Nc2ccc(C(=O)O)cc2)c(=O)[nH]c1=O	7	2	-11	4	3
OCC#CC[N+]1(CC#Cc2ccccc2)CCOCC1	30	36	-7	33	78*
CN(C)C(=O)Oc1ccc2ccccc2c1Cl	23	2	-18	8	6
Cc1nc2ccccc2n1C1CCN(Cc2nnnn2CCc2ccccc2)CC1	43*	-4	-20	-13	-2
CN1CCN(c2ncnc3ccc(Br)cc23)CC1	-4	3	-5	-1	-15
Cc1ccc2c(c1)C1CN(C)CCC1N2C(=O)c1cccnc1Cl (centres undefined)	8	1	-29	2	2
O=C(O)c1ccc(N=Cc2c(O)n(Cc3ccc(F)cc3)c(=O)[nH]c2=O)cc1	41*	32	-1	31	30
C/C=C1/CC(C)C(C)(O)C(=O)OCC2CCN3CCC(OC1=O)C23 (centres undefined)	15	-7	-14	3	6
O=C1NC(=O)C(Cc2cccs2)C(=O)N1	27	2	-15	3	78*
CCc1nc2ccccc2c(=O)n1-c1ccccc1[N+](=O)[O-]	5	3	-17	-2	14
CN1/C(=C\C=C2C(=O)NC(=O)NC2=O)C(C)(C)c2ccccc21	8	18	28*	1	3
O=[N+]([O-])c1ccc(N2CCNCC2)c(Cl)c1	11	-3	-20	-1	0
O=C1NC(=S)N(C2CC2)C(=O)/C1=C/c1ccc2c(c1)CCN2CCCCl	43*	25	-10	15	21
O=C1N(c2cccc(Cl)c2)C(c2cccnc2)N2CCCN12 (centres undefined)	0	-13	-12	-5	-1
CN(C(=O)Oc1cccc2cccnc12)c1ccccc1	44*	16	-11	14	22
O=C(C1CC(c2ccc(F)cc2)=NO1)N1CCC2(CC1)OCCO2 (centres undefined)	-3	-3	-14	-10	-3
O=c1[nH]c(=O)n(Cc2ccco2)c(O)c1C=NC1CCN(Cc2ccccc2)CC1	6	-4	-20	-1	-1
Clc1ccc2c(N3CCNCC3)ccnc2c1	21	23	-6	10	41*
OC(c1cccc(Cl)c1)(c1cccc(Cl)c1)C1CN2CCC1CC2 (centres undefined)	7	-6	-29	-3	2
CCCCN1C(=O)NC(=O)C2(Cc3c(nc4c(C)cccn4c3=O)N3CCc4ccccc4C32)C1=O (centres undefined)	-14	-1	-29	-13	-13
CCC(=O)c1c(O)n(C2CCCCCC2)c(=O)[nH]c1=O	20	24	-23	-3	46*
O=c1c2ccccc2nc(CNCc2ccco2)n1-c1ccc(F)cc1	7	0	-22	7	-10
CN1CCN(c2ncnc(Cl)c2N)CC1	103*	1	4	30	33
O=C1NC(=O)N(Cc2ccccc2Cl)C(=O)/C1=C/c1cccs1	39	11	-3	29	50*
SMILES	FXIIa inh	thrombin 1536	Furin inh	FXIa inh	hK5 inh
CNC(=O)Oc1cccc2ccccc12	28	22	-9	18	42*
O=C(C1CC(c2ccc(Cl)c(Cl)c2)=NO1)N1CCC2(CC1)OCCO2 (centres undefined)	48*	7	-12	2	6
C=C1C[C@]2(O)[C@@]3(C)CCC(=O)C(C)(C)C3=C(O)C(=O)[C@@]2(C)[C@@H]2C(=O)O[C@@](C)(C(=O)OC)C(=O)[C@@]12C	8	-2	-24	2	0
N#Cc1ccccc1Cn1cc(C(=O)c2ccccc2F)c2ccccc21	7	-4	-15	7	-6
CC(C)c1oc(=O)cc2c1[C@@H](O)[C@H]1OC(=O)[C@@]3(C)C[C@@H](O)[C@@H](O)[C@@]2(C)C13 (some centres undefined)	11	2	-10	5	0
OC1(c2ccccc2F)CC2CCC(C1)N2CCN1CCOCC1 (centres undefined)	-162	23	-29	33	55*
C[C@@H]1C(=O)O[C@@H]2[C@H](O)C34[C@@H]5OC(=O)C3(O[C@H]3OC(=O)[C@H](O)C34[C@H](C(C)(C)C)[C@H]5O)[C@@]12O (some centres undefined)	11	4	-18	3	1
O=P(C(c1c[nH]c2ccccc12)N1CCOCC1)(N1CCOCC1)N1CCOCC1 (centres undefined)	6	1	-16	-4	43*
Cc1nnc(SCc2nc3ccccc3c(=O)n2-c2ccccc2Cl)n1N	13	-5	26*	-4	-8
CCCCN1CCC(O)(c2ccccc2)C(C(=O)c2ccccc2)C1 (centres undefined)	16	0	34*	6	-10
C/C(=N\N1CCCCC1c1cccnc1)c1c(O)n(C2CCCCC2)c(=S)[nH]c1=O (centres undefined)	4	-2	1	-11	10
CCc1c(C)nc(N)nc1N1N=C1SCC#N	58*	0	-4	32	7
CCOc1cc(CNCCc2c[nH]c3ccccc23)cc(Cl)c1OC	3	-7	-27	-4	-6
CC(NCC#Cc1ccccc1)C(O)c1ccccc1 (centres undefined)	-2	4	-12	-3	-14
C=CCn1c(O)c(/C=N/NC(=O)c2ccncc2)c(=O)[nH]c1=O	5	-6	36*	-2	-18
COC(=O)c1ccccc1-n1c(C)nc2ccccc2c1=O	17	28	-4	3	82*
c1ccc2[nH]c(CCNC3CCCCC3)nc2c1	11	-4	1	6	-1
C#CCNc1ccncc1S(=O)(=O)NC(=O)NC(C)C	6	0	-12	3	-6
Cc1ccc(C2C(S(C)(=O)=O)=C(O)C(=O)N2c2ccccc2)cc1 (centres undefined) (tested in a mixture with another compound)	17	0	-30	2	44*
CCN1C(=O)/C(=C/c2ccc3c(c2)CCN3CCCCl)C(=O)NC1=S	1	-1	-4	-1	-60
CCc1c(C)nc(N)nc1N1N=C1SCC(=O)OC	-10	0	-28	-9	-28
CN(C(=O)Oc1ccc(Cl)c2cccnc12)c1ccccc1	11	-1	1	5	-18
Cc1ccc2c(c1)C1CN(C)CCC1N2C(=O)c1cn(-c2ccccc2)nc1-c1ccccc1 (centres undefined)	8	80*	-24	-6	-5

Screening results (PubChem)
